From ChEMBL document CHEMBL1135880, “Synthesis and X-ray studies of chiral allosteric modifiers of hemoglobin” (J Med Chem, 2002)

Experiments:
[1] = target: T1, Hemoglobin HbA (Homo sapiens) (UniProt P69905+P68871); test: Ability to right-shift the oxygen equilibrium curves (OECs) quantified by ability to increase in P50 at which Hb was 50% saturated with oxygen in the […] of the effector.; type: functional
[2] = target: T1, Hemoglobin HbA (Homo sapiens); test: Ability to right-shift the oxygen equilibrium curves (OECs) quantified by ability to increase in P50 in whole blood analyses.; type: functional, tissue-based
Outline: (§1)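 Human whole blood; DMSO stock 200 mM, final 5 mM effector, DMSO-only control. Duplicate samples equilibrated ~10 min at 37 °C in tonometers against gas mixtures of 2.95%, 5.85% and 8.75% O2 with 5.8% CO2, balance N2. pO2 and sO2 read on blood gas analyzer and co-oximeter. P50 and n50 from nonlinear regression; ΔP50 = P50 effector − P50 control.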

[3] = target: T1, Hemoglobin HbA (Homo sapiens); test: Oxygen pressure in mmHg at which Hb is 50% saturated with oxygen at 50-60 uM heme concentration and in the presence of 0.5 mM effector.; type: functional
[4] = target: T1, Hemoglobin HbA (Homo sapiens); test: The difference in the partial pressure of oxygen at 50% saturated Hb; type: functional; outline: as §1
[5] = target: T1, Hemoglobin HbA (Homo sapiens); test: The Hill coefficient at 50% saturation (n50) in the presence of effector.; type: protein-complex assay; outline: as §1
[6] = target: T1, Hemoglobin HbA (Homo sapiens); test: Ability to right-shift the oxygen equilibrium curves (OECs) quantified by ability to increase in P50 at which Hb was 50% saturated with oxygen in the presence of the effector at the concentration of 5 mM.; type: functional; outline: as §1
[7] = target: T1, Hemoglobin HbA (Homo sapiens); test: The Hill coefficient at 50% saturation (n50) between 40 and 60% oxygen saturation (n50 control value with no effector present, 2.7).; type: protein-complex assay
[8] = target: T1, Hemoglobin HbA (Homo sapiens); test: Ratio of […] (P50 control value with no effector present 5.0 mmHg, in case of DMSO is 4.7 mmHg ); type: functional
[9] = target: T1, Hemoglobin HbA (Homo sapiens); test: Ability to right-shift the oxygen equilibrium curves (OECs) quantified by ability to increase in P50 at which Hb was 50% saturated with oxygen in the […] of the effector at the concentration of 5 mM.; type: functional; outline: as §1

T1 sequence (P68871 2-147 partner limits assumed): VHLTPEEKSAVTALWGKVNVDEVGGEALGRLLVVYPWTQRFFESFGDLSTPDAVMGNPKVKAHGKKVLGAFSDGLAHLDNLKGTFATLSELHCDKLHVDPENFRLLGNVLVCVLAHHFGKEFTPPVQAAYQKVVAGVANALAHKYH
T1 sequence (P69905 2-142 limits assumed): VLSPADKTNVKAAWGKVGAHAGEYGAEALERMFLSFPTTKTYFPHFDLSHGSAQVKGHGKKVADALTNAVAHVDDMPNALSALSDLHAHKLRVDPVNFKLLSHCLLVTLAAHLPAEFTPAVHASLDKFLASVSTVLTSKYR

| P50e [1] | P50c [2] | P50e [3] | Delta P50 [4] | n50e [5] | P50e [6] | Hill coefficient (n50) [7] | P50e / P50c [8] | P50e [9] | Structure (SMILES) |
| --- | --- | --- | --- | --- | --- | --- | --- | --- | --- |
| 50.7 mmHg | 27.1 mmHg | 18.1 mmHg | 26.6 | 2.3 | 56.8 mmHg | 2.6 | 3.6 |  | CSCC[C@H](NC(=O)C1(Oc2ccc(CC(=O)Nc3cc(C)cc(C)c3)cc2)CCCC1)C(=O)O |
| 42.8 mmHg | 26.8 mmHg | 10.5 mmHg | 17.6 | 2.1 | 46.2 mmHg | 2.7 | 2.1 |  | Cc1cc(C)cc(NC(=O)Cc2ccc(OC3(C(=O)N[C@@H](C)C(=O)O)CCCC3)cc2)c1 |
| 50.1 mmHg | 28.3 mmHg | 16.8 mmHg | 22.5 | 2 | 51.4 mmHg | 2.6 | 3.4 |  | Cc1cc(C)cc(NC(=O)Cc2ccc(OC3(C(=O)N[C@H](CCC(=O)O)C(=O)O)CCCC3)cc2)c1 |
| 80 mmHg | 29.8 mmHg |  | 51.5 | 1.5 | 82.6 mmHg | 2.3 | 4.7 |  | Cc1cc(C)cc(NC(=O)Cc2ccc(OC(C)(C)C(=O)O)cc2)c1 |
| 27.2 mmHg | 28.3 mmHg | 5.8 mmHg | -0.2 | 2.7 | 29 mmHg | 2.3 | 1.2 |  | Cc1cc(C)cc(NC(=O)Cc2ccc(OC3(C(=O)N[C@@H](CCCCN)C(=O)O)CCCC3)cc2)c1 |
| 30.6 mmHg | 24.8 mmHg | 43 mmHg | 7.2 | 2.3 | 33.3 mmHg | 2.1 | 8.6 |  | Cc1cc(C)cc(NC(=O)Cc2ccc(OC3(C(=O)N[C@H](CSCc4ccccc4)C(=O)O)CCCC3)cc2)c1 |
| 56.6 mmHg | 26.7 mmHg | 13.9 mmHg | 30.2 | 1.9 | 57.3 mmHg | 2.6 | 2.8 |  | Cc1cc(C)cc(NC(=O)Cc2ccc(OC3(C(=O)N[C@@H](C(=O)O)C(C)C)CCCC3)cc2)c1 |
| 50 mmHg | 26.2 mmHg | 12 mmHg | 25.1 | 2.1 | 52.6 mmHg | 2.6 | 2.4 |  | Cc1cc(C)cc(NC(=O)Cc2ccc(OC3(C(=O)NCC(=O)O)CCCC3)cc2)c1 |
| 39.7 mmHg | 27.5 mmHg | 14.3 mmHg | 12.9 | 2.2 | 41.1 mmHg | 2.6 | 2.9 |  | Cc1cc(C)cc(NC(=O)Cc2ccc(OC3(C(=O)N[C@@H](C(=O)O)C(C)O)CCCC3)cc2)c1 (some centres not stated) |
|  | 28.7 mmHg | 37.1 mmHg | 20 | 2.1 | 49.9 mmHg | 2.1 | 7.4 | 47.5 mmHg | Cc1cc(C)cc(NC(=O)Cc2ccc(OC3(C(=O)N[C@H](Cc4ccc5[nH]ccc5c4)C(=O)O)CCCC3)cc2)c1 |
| 70.6 mmHg | 29.4 mmHg | 21.3 mmHg | 41.5 | 1.8 | 71.3 mmHg | 2.7 | 4.3 |  | Cc1cc(C)cc(NC(=O)Cc2ccc(OC3(C(=O)N[C@@H](CC(C)C)C(=O)O)CCCC3)cc2)c1 |
| 38.9 mmHg | 26.5 mmHg | 12.3 mmHg | 13.2 | 2.3 | 40.6 mmHg | 2.6 | 2.5 |  | CC[C@@H](C)[C@@H](NC(=O)C1(Oc2ccc(CC(=O)Nc3cc(C)cc(C)c3)cc2)CCCC1)C(=O)O |
| 38.7 mmHg | 26.2 mmHg | 17.1 mmHg | 15.5 | 2.3 | 44.7 mmHg | 2.6 | 3.4 |  | Cc1cc(C)cc(NC(=O)Cc2ccc(OC3(C(=O)N[C@@H](CO)C(=O)O)CCCC3)cc2)c1 |
| 41.9 mmHg | 27.1 mmHg | 9.4 mmHg | 15.2 | 2.3 | 42.6 mmHg | 2.6 | 1.9 |  | Cc1cc(C)cc(NC(=O)Cc2ccc(OC3(C(=O)N[C@H](CC(C)C)C(=O)O)CCCC3)cc2)c1 |
| 47.2 mmHg | 27.9 mmHg | 37 mmHg | 20.2 | 2 | 48.8 mmHg | 2.3 | 7.4 |  | Cc1cc(C)cc(NC(=O)Cc2ccc(OC3(C(=O)N[C@@H](Cc4ccc5[nH]ccc5c4)C(=O)O)CCCC3)cc2)c1 |
| 27.6 mmHg | 27.5 mmHg | 22.4 mmHg | 0.4 | 2.5 | 28.2 mmHg | 2.5 | 4.5 |  | Cc1cc(C)cc(NC(=O)Cc2ccc(OC3(C(=O)N[C@H](CCCCNC(=O)OCc4ccccc4)C(=O)O)CCCC3)cc2)c1 |
| 41.1 mmHg | 24.8 mmHg | 13.5 mmHg | 17 | 2.3 | 42.5 mmHg | 2.7 | 2.7 |  | Cc1cc(C)cc(NC(=O)Cc2ccc(OC3(C(=O)N4CCC[C@H]4C(=O)O)CCCC3)cc2)c1 |
| 50.3 mmHg | 29.4 mmHg | 13.8 mmHg | 21.9 | 1.7 | 52.1 mmHg | 2.6 | 2.8 |  | Cc1cc(C)cc(NC(=O)Cc2ccc(OC3(C(=O)N[C@H](C)C(=O)O)CCCC3)cc2)c1 |
| 64.1 mmHg | 27.4 mmHg | 12.4 mmHg | 38.4 | 1.8 | 67.5 mmHg | 2.7 | 2.6 |  | Cc1cc(C)cc(NC(=O)Cc2ccc(OC3(C(=O)N[C@@H](Cc4ccccc4)C(=O)O)CCCC3)cc2)c1 |
| 44.8 mmHg | 24.5 mmHg | 9.5 mmHg | 20.6 | 2.1 | 45.5 mmHg | 2.8 | 1.9 |  | CSCC[C@@H](NC(=O)C1(Oc2ccc(CC(=O)Nc3cc(C)cc(C)c3)cc2)CCCC1)C(=O)O |
| 47 mmHg | 27.2 mmHg | 48.6 mmHg | 20.8 | 2 | 49 mmHg | 2.3 | 9.7 |  | Cc1cc(C)cc(NC(=O)Cc2ccc(OC3(C(=O)N[C@H](Cc4ccc(O)cc4)C(=O)O)CCCC3)cc2)c1 |
| 50.2 mmHg | 26.2 mmHg | 16.1 mmHg | 26.6 | 1.9 | 55.3 mmHg | 2.6 | 3.2 |  | Cc1cc(C)cc(NC(=O)Cc2ccc(OC3(C(=O)N[C@H](CC(=O)O)C(=O)O)CCCC3)cc2)c1 |
| 67.7 mmHg | 28.9 mmHg |  | 42.3 | 1.7 | 74.7 mmHg | 2.4 | 5.1 |  | Cc1cc(C)cc(NC(=O)Cc2ccc(OC3(C(=O)O)CCCC3)cc2)c1 |
| 39.5 mmHg | 28.3 mmHg | 29.5 mmHg | 14 | 2.1 | 45 mmHg | 2.4 | 5.9 |  | Cc1cc(C)cc(NC(=O)Cc2ccc(OC3(C(=O)N[C@@H](CCCCNC(=O)OCc4ccccc4)C(=O)O)CCCC3)cc2)c1 |
| 26.7 mmHg | 28.3 mmHg | 8.1 mmHg | -0.6 | 2.7 | 28.6 mmHg | 2.4 | 1.6 |  | Cc1cc(C)cc(NC(=O)Cc2ccc(OC3(C(=O)N[C@H](CCCCN)C(=O)O)CCCC3)cc2)c1 |
| 31.1 mmHg | 27.1 mmHg | 11.2 mmHg | 5.4 | 2.1 | 34 mmHg | 2.6 | 2.3 |  | Cc1cc(C)cc(NC(=O)Cc2ccc(OC3(C(=O)N[C@H](CO)C(=O)O)CCCC3)cc2)c1 |
| 48.1 mmHg | 28.7 mmHg | 8.2 mmHg | 20.3 | 1.9 | 49.8 mmHg | 2.6 | 1.7 |  | Cc1cc(C)cc(NC(=O)Cc2ccc(OC3(C(=O)N[C@H](Cc4ccccc4)C(=O)O)CCCC3)cc2)c1 |
| 53.9 mmHg | 25.7 mmHg | 13 mmHg | 28.6 | 2 | 54.8 mmHg | 2.7 | 2.6 |  | Cc1cc(C)cc(NC(=O)Cc2ccc(OC3(C(=O)N[C@H](C(=O)O)C(C)C)CCCC3)cc2)c1 |
